These results are taken from ChEMBL document CHEMBL1144550, “Molecular probes of DNA bulges: functional assay and spectroscopic analysis” (Bioorg Med Chem, 2007).

SMILES strings stand for the structures. The source made the active and inactive calls. No cut-off for these calls is given here.

Usually Kd stands for the free concentration of one partner at which half of the binding sites on the other are occupied at equilibrium, for simple one-to-one binding.

Test [1] can be described thus: Effect on DNA binding assessed as binding to HT3AGTT synthetic oligo sequence code by measuring fluorescence stimulation due to AT base pairs next to bulge in bulge binding assay. Also noted: species or system Homo sapiens. In outline: (§1)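 Dissociation constants for a panel of 17 synthetic bulged oligos, taken from changes in drug fluorescence in emission spectra (excitation 360 nm, emission 480 nm) at 5 °C. Binding appears either as quenching or as stimulation of drug fluorescence. Values are given with standard deviations.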

Test [2] in a line: Effect on DNA binding assessed as binding to HT4AGTT synthetic oligo sequence code by measuring fluorescence stimulation due to AT base pairs next to bulge in bulge binding assay. Also noted: species or system Homo sapiens. In outline: as §1
The nature of test [3]: Effect on DNA binding assessed as binding to HT3AGT synthetic oligo sequence code by measuring fluorescence stimulation due to AT base pairs next to bulge in bulge binding assay. Also noted: species or system Homo sapiens. In outline: as §1
The nature of test [4]: Effect on DNA binding assessed as binding to HT3AGCTT synthetic oligo sequence code by measuring fluorescence stimulation due to AT base pairs next to bulge in bulge binding assay. The arrangement: species or system Homo sapiens. In outline: as §1
A short description of test [5]: Effect on DNA binding assessed as binding to HT3AGTA synthetic oligo sequence code by measuring fluorescence stimulation due to AT base pairs next to bulge in bulge binding assay. The arrangement: species or system Homo sapiens. Summed up: as §1
Test [6] in a line: Effect on DNA binding assessed as binding to HT3TGTA synthetic oligo sequence code by measuring fluorescence stimulation due to AT base pairs next to bulge in bulge binding assay. Also noted: species or system Homo sapiens. Summed up:
as §1

Test [7] in a line: Effect on DNA binding assessed as binding to HT3GGTA synthetic oligo sequence code by measuring fluorescence quenching due to GC base pairs next to bulge in bulge binding assay. Also noted: species or system Homo sapiens. In outline: as §1
A short description of test [8]: Effect on DNA binding assessed as binding to HT3GGTT synthetic oligo sequence code by measuring fluorescence quenching due to GC base pairs next to bulge in bulge binding assay. The arrangement: species or system Homo sapiens. In outline:
as §1

The nature of test [9]: Effect on DNA binding assessed as binding to HT3GGTC synthetic oligo sequence code by measuring fluorescence quenching due to GC base pairs next to bulge in bulge binding assay. The arrangement: species or system Homo sapiens. In outline: as §1
A short description of test [10]: Effect on DNA binding assessed as binding to HT3CGTC synthetic oligo sequence code by measuring fluorescence quenching due to GC base pairs next to bulge in bulge binding assay. Also noted: species or system Homo sapiens. Summed up: as §1
A short description of test [11]: Effect on DNA binding assessed as binding to HT3AT synthetic oligo sequence code by measuring fluorescence stimulation due to AT base pairs next to bulge in bulge binding assay. Also noted: species or system Homo sapiens. In outline:
as §1

A short description of test [12]: Effect on DNA binding assessed as binding to HT3CGTA synthetic oligo sequence code by measuring fluorescence stimulation due to AT base pairs next to bulge in bulge binding assay. Also noted: species or system Homo sapiens. In outline: as §1
Test [13] in a line: Effect on DNA binding assessed as binding to HT3AGTC synthetic oligo sequence code by measuring fluorescence quenching due to GC base pairs next to bulge in bulge binding assay. Also noted: species or system Homo sapiens. Summed up:
as §1

Test [14] in a line: Effect on DNA binding assessed as binding to HT3GATC synthetic oligo sequence code by measuring fluorescence quenching due to GC base pairs next to bulge in bulge binding assay. Also noted: species or system Homo sapiens. In outline:
as §1

A short description of test [15]: Effect on DNA binding assessed as binding to HT3GTTG synthetic oligo sequence code by measuring fluorescence quenching due to GC base pairs next to bulge in bulge binding assay. Also noted: species or system Homo sapiens. In outline:
as §1

Test [16] is filed under the species Homo sapiens. Nature of the test: Effect on slipped DNA synthesis assessed as enhanced synthesis at 40 uM relative to control.
The species named for test [17] is Homo sapiens. Briefly: Effect on DNA binding assessed as binding to DA12:DAc12 synthetic oligo sequence code by measuring fluorescence quenching due to GC base pairs next to bulge in bulge binding assay. Summed up: as §1
A short description of test [18]: Effect on DNA binding assessed as binding to DA12:BA14 synthetic oligo sequence code by measuring fluorescence stimulation due to AT base pairs next to bulge in bulge binding assay. Also noted: species or system Homo sapiens. Summed up: as §1
In test [19] the target is DNA polymerase I Klenow fragment (Escherichia coli) (UniProt P00582). Nature of the test: Induction of slipped DNA synthesis assessed as incorporation of [32P]TMP at 40 uM.
A short description of test [20]: Effect on DNA binding assessed as binding to HT3GGTA synthetic oligo sequence code by measuring fluorescence stimulation due to AT base pairs next to bulge in bulge binding assay. The arrangement: species or system Homo sapiens. Summed up: as §1
A short description of test [21]: Effect on DNA binding assessed as binding to HT3AGTC synthetic oligo sequence code by measuring fluorescence stimulation due to AT base pairs next to bulge in bulge binding assay. The arrangement: species or system Homo sapiens. In outline:
as §1

For the compound `CN[C@H]1[C@@H](O[C@H]2c3cc4ccccc4cc3[C@H]3[C@@H]2CC[C@]32C(=O)C=Cc3ccc(OC)cc32)O[C@H](C)[C@H](O)[C@@H]1O`, the Kd is 80 nM in test [1]; 110 nM in test [2]; 8400 nM in test [3]; 2100 nM in test [4]; 220 nM in [5]; 1130 nM in [6]. Moreover, the Kd stood at 290 nM in [7]; 140 nM in [8]; 100 nM in test [9]; 150 nM in [10]; 10000 nM in test [11]; 110 nM in [12]. For the same compound, the Kd in [13] is 290 nM; in test [14], 240 nM; in test [15], 160 nM; in test [18] it was 600 nM. Also, the values for the Activity (in the test filed under Homo sapiens [16]; in [19]) were 31.8 and 75000 cpm, respectively. Moreover, in the test filed under Homo sapiens [17], the outcome was inactive.

On to `CN[C@H]1[C@@H](O[C@@H]2c3cc4ccccc4cc3[C@@H]3[C@H]2CC[C@@]32C(=O)C=Cc3ccc(OC)cc32)O[C@H](C)[C@H](O)[C@@H]1O`, for which the Kd was found to be 130 nM in test [1]; 240 nM in test [2]; 4100 nM in test [3]; 1700 nM in [4]; 1400 nM in test [5]; 550 nM in test [6]. Also, the Kd came out at 110 nM in [8]; 160 nM in test [9]; 170 nM in test [10]; 13000 nM in [11]; 160 nM in test [12]; 150 nM in [14]. For the same compound, the Kd was 300 nM in [15], 1960 nM in test [20], 260 nM in test [21] and 800 nM in [18]. The Activity in the test filed under Homo sapiens [16] came out at 15.7; in test [19], 37000 cpm. Besides, the result in the test listed under Homo sapiens [17] was inactive.
